From ChEMBL document CHEMBL1158515, “Novel selective thiazoleacetic acids as CRTH2 antagonists developed from in silico derived hits. Part 1” (Bioorg Med Chem Lett, 2010) come the findings set out here.

In test [1] the target is T1, Prostaglandin D2 receptor 2 (Homo sapiens) (UniProt Q9Y5Y4).
T1 sequence (whole entry): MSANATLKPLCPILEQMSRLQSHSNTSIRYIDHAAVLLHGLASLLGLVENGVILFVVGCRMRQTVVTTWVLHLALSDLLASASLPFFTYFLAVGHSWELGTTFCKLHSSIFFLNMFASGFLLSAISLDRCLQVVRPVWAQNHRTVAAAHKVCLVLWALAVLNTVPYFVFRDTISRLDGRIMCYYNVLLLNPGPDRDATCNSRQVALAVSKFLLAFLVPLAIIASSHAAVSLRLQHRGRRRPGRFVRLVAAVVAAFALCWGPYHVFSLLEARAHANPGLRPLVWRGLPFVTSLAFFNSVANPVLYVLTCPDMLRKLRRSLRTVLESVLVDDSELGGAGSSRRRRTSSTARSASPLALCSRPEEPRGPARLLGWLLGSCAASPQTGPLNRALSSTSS
Description: Antagonist activity at human CRTH2 receptor expressed in HEK285-7 cells assessed as inhibition of beta arrestin translocation by bioluminescence resonance energy transfer assay relative to control. The test is classed as functional, cell-based. In short, it runs like this:
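Same BRET2 β-arrestin2 translocation format in CRTH2-transfected HEK385-7 cells: 5 min antagonist preincubation, then PGD₂ at about 75–80% of maximal agonist efficacy for 5 min, DeepBlueC coelenterazine, 515/400 nm ratio. Value is antagonist efficacy expressed as percent.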

In test [2] the target is T2, Prostaglandin D2 receptor 2 (Homo sapiens, UniProt Q9Y5Y4).
T2 sequence (Q9Y5Y4 whole entry): T1 sequence (whole entry)
Description: Displacement of[3H]PGD2 from human CRTH2 receptor expressed in african green monkey COS7 cells. It counts as cell-based, COS-7. The essentials: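 Equilibrium competition binding against [³H]PGD₂ on stably transfected COS7 cells expressing human CRTH2. Nonspecific binding defined with […] unlabelled PGD₂. IC50 reported.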

In test [3] the target is T2, Prostaglandin D2 receptor 2. Description: Antagonist activity at human CRTH2 receptor expressed in HEK285-7 cells assessed as inhibition of beta arrestin translocation by bioluminescence resonance energy transfer assay. The test is classed as functional, cell-based. In short, it runs like this: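 BRET2 readout in HEK385-7 cells transfected with CRTH2 (GFP2-β-arrestin2 acceptor, receptor-Rluc donor). Cells preincubated with antagonist 5 min with shaking, then PGD₂ added at a level eliciting about 75–80% of maximal agonist response, 5 min more. DeepBlueC coelenterazine injected; emission read 5 s later at 400 and 515 nm; signal = 515/400 ratio. IC50 derived.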

Each structure is given as a SMILES string. A value given as a limit tells only on which side of the number the result lay.

In the case of `O=C(O)Cc1sc(Nc2ccc3ccccc3c2)nc1-c1ccc(Br)cc1`, the Efficacy in test [1] is above 70%. The IC50 (usually the concentration at which inhibition is half-maximal) in test [2] came to 220 nM; in test [3] it was 370 nM.
Taken in the same sequence, the figures for `O=C(O)Cc1sc(-c2ccccc2)nc1-c1ccc(-c2ccccc2)cc1` were above 70%, 38 nM and 630 nM.
Taken in the same sequence, the figures for `O=C(O)Cc1sc(Nc2ccc3ccccc3c2)nc1-c1ccc(Oc2ccccc2)cc1` were 20%, 94 nM and 260 nM.
Take `O=C(O)Cc1sc(Cc2ccccc2-c2cccc(OC(F)(F)F)c2)nc1-c1ccc(F)cc1`: the Efficacy in test [1] is above 70%. For the same molecule, the figures for the IC50 in test [2] and in test [3] were 160 nM and above 100000 nM, respectively.
The corresponding values for `O=C(O)Cc1sc(-c2ccccc2)nc1-c1ccc(Cl)cc1` [FENTIAZAC] are above 70%, 550 nM and 960 nM.
Taken in the same sequence, the figures for `Cc1ccc(Nc2nc(-c3ccc(Cl)cc3)c(CC(=O)O)s2)cc1` were above 70%, 750 nM and 560 nM.
The corresponding values for `O=C(O)Cc1sc(-c2ccc(F)cc2)nc1-c1ccccc1` are above 70%, 1500 nM and 3700 nM.
Turning to `O=C(O)Cc1sc(Nc2ccccc2F)nc1-c1ccc(Oc2ccccc2)cc1`, the Efficacy in test [1] is above 70%. Besides, the IC50 in test [2] is 210 nM; in test [3] it was above 100000 nM.
In the case of `COc1ccc(-c2nc(-c3ccccc3)sc2CC(=O)O)cc1`, the Efficacy in test [1] is above 70%. Moreover, the IC50 was found to be 7000 nM in test [2] and 5000 nM in test [3].
Turning to `COc1ccccc1Nc1nc(-c2ccc(-c3ccccc3)cc2)c(CC(=O)O)s1`, the Efficacy in test [1] was above 70%. Further, the results for the half-inhibitory concentration (IC50) in test [2] and in test [3] were 310 nM and 1900 nM, respectively.
